NF-kB expr up – NF-kB expression increase, human neuronal cells. fold change at 12.5 µM. NF-kB reporter expression; stronger effect = higher value. 190,000 tested, 1.6% active; in the data active = fold change above about 3.3
APP 5'UTR act – APP 5'UTR luciferase reporter activation. AID 1276. 190,000 tested, 1% active. SH-SY5Y APP 5'UTR luciferase reporter, luminescence; zero percent = DMSO vehicle wells. activation, % at 2 µM;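 active = activation above a set limit, based on mean plus 3 SD of controls, cut at about 140% in these data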
FLuc act counter – affects firefly luciferase, flagging false hits in luciferase stimulation screens; P08659; 200,000 tested, under 10 active; ATPlite luciferase biochemical, luminescence, 10 min; 0 = ATP-free wells, 1 = DMSO control; AID 1027; activation factor at 10 µM;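 active = luciferase activation factor, scaled between plate controls, of at least 2 with compound at 10 µM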
Target sequence (P08659 whole entry, looked up): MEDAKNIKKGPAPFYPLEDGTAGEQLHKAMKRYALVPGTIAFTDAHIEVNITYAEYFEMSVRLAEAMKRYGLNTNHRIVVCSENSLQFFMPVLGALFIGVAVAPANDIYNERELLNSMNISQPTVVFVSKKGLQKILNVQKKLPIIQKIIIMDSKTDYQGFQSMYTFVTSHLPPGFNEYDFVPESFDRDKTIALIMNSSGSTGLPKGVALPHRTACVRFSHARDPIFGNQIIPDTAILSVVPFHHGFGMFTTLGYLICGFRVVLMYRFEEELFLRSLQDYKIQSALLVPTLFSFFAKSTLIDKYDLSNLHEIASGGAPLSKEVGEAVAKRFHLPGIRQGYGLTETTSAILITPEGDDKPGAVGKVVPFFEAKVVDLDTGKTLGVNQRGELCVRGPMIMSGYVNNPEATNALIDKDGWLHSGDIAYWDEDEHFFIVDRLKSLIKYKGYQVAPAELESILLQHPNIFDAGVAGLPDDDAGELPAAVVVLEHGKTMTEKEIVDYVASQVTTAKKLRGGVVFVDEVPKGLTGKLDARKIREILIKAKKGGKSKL
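Material: luciferase plus luciferin reagent, cell-free. Medium: PBS buffer for ATP. Also added: ATP substrate, dispensed from a 10.24 µM working solution in PBS. Doses: test compounds dosed from 2 mM stocks in 100% DMSO. Incubation: 10 min post-reagent at room temperature. Technique: light output (luminescence). Read-out basis: luminescence gain marking luciferase activators.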
TRAIL sens C8 – sensitizes caspase-8 expressing cells to TRAIL; AID 624354; 360,000 tested, 1% active; NB7+C8 cells + TRAIL, ATPlite viability luminescence; inhibition (viability loss, TRAIL sensitization), % at 10 µM;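 active = compounds causing at least 50% loss of cell viability in the single-dose screen, relative to plate controls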
FLuc inh counter – counter-screen for luciferase assay inhibitors: firefly luciferase inhibition; P08659; ATPLite firefly luciferase biochemical luminescence, 10 min; inhibition, % at 10 µM; 200,000 tested, 1.5% active;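 active = inhibition above about 50% when tested at 10 µM, limit read from the data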
PPC-1+TRAIL kill – PPC-1 cancer cell killing with TRAIL present; cell killing (% activity), % at 4 µM or 5 µM; 220,000 tested, 0.41% active; PPC-1 cells + TRAIL, ATPLite viability luminescence;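 active = cell killing above 50% in the first pass at 4 µM, then a duplicate retest at 5 µM averaging 50% or more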
Numbers stand for hits; n = inactive; x = no result shown; ! = repeats disagree. Most compounds without a hit are left out; they make up all but 2.2% or so of the library.

SMILES | NF-kB expr up | APP 5'UTR act | FLuc act counter | TRAIL sens C8 | FLuc inh counter | PPC-1+TRAIL kill
Cc1c(C(=O)NCC2CCCO2)oc2ccc3c(c12)C(=O)CC(C)(C)O3 (stereo unspecified) | 3.4 | 156 | n | n | 67 | n
CCCCS/C(N)=N/N=C/c1ccccc1O | n | x | n | n | n | n
Oc1ccc(CN2CCC(Cc3ccccc3)CC2)c2cccnc12 | n | n | n | x | n | n
COC(=O)c1cc(N=Nc2c(C)[nH]c3ccccc23)cc(C(=O)OC)c1 | x | x | x | n | x | n
CCOC(=O)c1ccc(OCC(=O)c2ccc(O)cc2O)cc1 | n | n | n | n | 59.2 | n
CC1CCc2c(sc(NC(=O)c3ccccc3C(=O)O)c2C#N)C1 (stereo unspecified) | n | n | n | n | 76.7 | n
CCOC(=O)c1c(C)sc2c1N(C(=O)CCl)c1cc(Cl)ccc1S2 | n | n | n | 55.0 | n | n
COc1ccc2oc(C(=O)OCC(=O)NC(C)c3ccccc3)c(C)c2c1 (stereo unspecified) | x | x | x | n | x | x
O=C(Cn1ncc(Cl)c(Cl)c1=O)Nc1ccc2c(c1)OCO2 | x | x | x | 94 | x | x
O=C(CSc1nnc(CNC(=O)c2ccccc2)o1)Nc1ccc2c(c1)OCCO2 | x | x | x | n | x | x
O=C1c2cccc3cc([N+](=O)[O-])cc(c23)C(=O)N1CCN1CCCC1 | x | x | x | 59.2 | x | n
O=C(Nc1nc2ccc(F)cc2s1)C1CCCO1 (stereo unspecified) | 3.9 | n | n | n | n | n
c1ccc(OCCSc2nnnn2-c2ccccc2)cc1 | 6.5 | 170 | n | n | n | n
COc1cc(OC)c(/C=N/NC(=O)c2ccc(Cn3nc([N+](=O)[O-])cc3C)cc2)c(OC)c1 | x | x | x | x | x | n
COc1ccc(N2CCN(C(=O)c3cc([N+](=O)[O-])ccc3N3CCN(CCO)CC3)CC2)cc1 | x | x | x | n | x | x
C=CCSc1nncn1/N=C/c1ccc(OC)cc1 | 3.4 | n | n | n | n | n
Cc1cccc(NC(=O)CSc2nnc(-c3ccccc3C)o2)c1 | 4.7 | 151 | n | n | n | n
O=C(Nc1ccc(Br)cc1F)c1ccc2c(c1)OCCO2 | x | x | x | 54 | x | x
S=c1nc[nH]c2c1ncn2C1CCCO1 (stereo unspecified) | x | x | x | 73 | x | n
COc1ccc(C(=O)/C=C/Nc2cccc(C)n2)cc1OC | 4.12 | n | n | n | n | n
Clc1ccccc1OCc1nc(-c2ccc(Br)o2)no1 | n | n | n | n | n | n
COc1cc(OC)cc(C2=Cc3ccccc3C(CC(=O)c3ccco3)N2c2ccc(-c3ccc(C(N)=O)cc3)cc2)c1 (stereo unspecified) | x | x | x | n | x | x
COCc1cc(CN2CCCC2)c(O)c2ncccc12 | n | n | n | n | n | n
O=C(Nc1ccc2c(c1)CCC2)c1cc2ccccc2o1 | 10.9 | 184.9 | n | n | 53.9 | n
Oc1c(C2=NCCNC(C(F)(F)F)=C2)ccc2ccccc12 | 6 | n | n | n | n | n
SMILES | NF-kB expr up | APP 5'UTR act | FLuc act counter | TRAIL sens C8 | FLuc inh counter | PPC-1+TRAIL kill
CCOC(=O)c1sc(NC(=O)c2ccc(CC)s2)nc1C | n | n | n | n | n | n
N#Cc1cnn(-c2nc3sc4c(c3c(=O)[nH]2)CCCC4)c1N | n | n | n | n | 60 | n
COc1ccc(-c2cn3cccc(C)c3n2)cc1F | 6.1 | n | n | n | n | n
Cc1onc(-c2ccccc2)c1C(=O)N1CCN(Cc2ccccc2)CC1 | x | x | x | n | x | x
O=C(Nc1ccc(N2CCCC2)c(Cl)c1)c1ccco1 | 8.28 | 285.9 | n | 54.8 | 77.3 | n
CCOC(=O)N1CCN(S(=O)(=O)N2CCCC(C(=O)NCc3ccc(C)cc3)C2)CC1 (stereo unspecified) | x | x | x | n | x | x
O=C(/C(=C/c1ccc(Cl)cc1)c1nc2ccccc2[nH]1)c1ccccc1 | 7.98 | n | n | 77.9 | n | n
Cn1c(O)c(N=NC(=O)c2ccccc2O)c2ccccc21 | n | 216.1 | n | n | 81.7 | n
O=C(O)c1cc(N/N=C/c2ccc(-c3ccccc3)cc2)ccc1Cl | x | x | x | n | x | x
O=c1oc(-c2cccs2)nc2sc3c(c12)CCCCC3 | x | n | n | n | 67.3 | n
O=C(N/N=C/c1ccccn1)c1ccc(Br)cc1 | n | n | n | n | 82 | n
CCCCc1ccc(-c2nc(-c3ccncc3)no2)cc1 | 7 | 176 | n | n | n | n
O=C(O)c1ccc(-c2nc(-c3ccc(Cl)cc3)cs2)cc1 | 6.3 | 241.4 | n | n | n | n
O=C(CSc1nnc(-c2ccc(Br)cc2)n1CCc1ccccc1)NC1CCS(=O)(=O)C1 (stereo unspecified) | n | x | n | n | n | n
CCN(CC)c1ccc(NC(=O)c2cccc(C)c2OC)c(C)c1 | 4.15 | n | n | n | n | n
COc1ccc(C(=O)O/N=C(\N)c2ccccn2)c(OC)c1 | x | x | x | 62.2 | x | n
Cc1cccc(C(=O)O/N=C(\N)c2ccccn2)c1 | x | x | x | 86.7 | x | x
CC(=O)OCCCN1c2ccccc2Nc2nnc(-c3ccccc3)cc21 | n | 171.3 | n | n | n | n
Oc1ccc(Br)cc1/C=N/N1CCCCC1 | 4 | n | n | n | n | n
Cc1ccc(O)c(C2=NCCNC(C(F)(F)F)=C2)c1 | n | n | n | n | n | n
Cc1cc(C(=O)COC(=O)c2ccc(Br)o2)c(C)n1Cc1ccco1 | n | n | n | x | n | n
Nc1nc(N)nc(-c2cccc([N+](=O)[O-])c2)n1 | x | x | x | n | x | x
CC1(C)CC(=O)c2sc(NC(=O)c3ccco3)nc2C1 | n | n | n | n | 73.7 | n
CCCc1cc(=O)[nH]c(SCC(=O)Nc2cc(S(=O)(=O)N3CCCCC3)ccc2C)n1 | x | x | x | 50 | x | x
Cc1ccc(C)c(-c2nnc(NC(=O)c3ccco3)o2)c1 | x | x | x | n | x | x
SMILES | NF-kB expr up | APP 5'UTR act | FLuc act counter | TRAIL sens C8 | FLuc inh counter | PPC-1+TRAIL kill
COc1ccc(/C=C2\CCc3ccccc3C2=O)cc1OC | 3.6 | n | n | n | n | n
Cc1ccc(S(=O)(=O)N2CCCCC2)cc1C(=O)NCCC1=CCCCC1 | x | x | x | n | x | x
CCOC(=O)N1CCN(Cc2ccccn2)CC1 | n | n | n | n | n | n
CN1C(=O)/C(=C\C=C2/CCCN2C)N(C)C1=S | 5.7 | n | n | n | n | n
Cc1sc2nc(-c3cccs3)oc(=O)c2c1C | x | x | x | n | x | x
C/C(=C\C(=O)c1ccncc1)Nc1ccccc1O | 6.04 | n | n | n | n | n
O=C(Nc1ccccc1)C1=C(O)CC(c2ccc(Cl)cc2)N2CCN=C12 (stereo unspecified) | n | n | n | n | n | n
O=C(Nc1ccc2c(c1)OCO2)c1cc(C2CCCN(C(=O)CCc3ccccc3)C2)on1 (stereo unspecified) | x | x | x | n | x | x
Cc1cccn2cc(-c3ccc(S(=O)(=O)N4CCCCC4)cc3)nc12 | n | n | n | n | n | x
Cc1ccc(NC(=O)COC(=O)CNC(=O)C2CCCCC2)cc1S(=O)(=O)N(C)C | x | x | x | n | x | x
COc1ccc(CNC(=O)CN2C(=O)CCSc3ccc(S(=O)(=O)N4CCCC4)cc32)cc1 | x | x | x | n | x | x
C/C(=N\NC(=O)C(C)n1nc(C)c([N+](=O)[O-])c1C)c1ccccc1O (stereo unspecified) | n | n | n | n | n | n
CCCCCCNC(=O)Nc1ccccc1 | n | n | n | n | n | n

Source: PubChem BioAssay
